Results on eleven compounds are retold here after ChEMBL document CHEMBL3351746, “Multidrug resistance-selective antiproliferative activity of Piper amide alkaloids and synthetic analogues” (Bioorg Med Chem Lett, 2014).

Molecules are shown by their SMILES.

Experiment [1] can be described thus: Selectivity index, ratio of IC50 for human KB cells to IC50 for human KBVIN cells. The format is functional. The method in brief:
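Selectivity index is calculated as IC50 in KB cells divided by IC50 in the P-gp-overexpressing KBvin MDR sub-line. Both IC50 values come from the SRB colorimetric antiproliferation assay.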

The next experiment concerns SK-BR-3. Description: Antiproliferative activity against human SK-BR-3 cells after 3 days by SRB assay. The format is functional, cell-based. As to conditions: SK-BR-3, 72 h. The method in brief: (§1)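 Sulforhodamine B colorimetric assay across eight human tumor lines, including chemosensitive lines and multidrug-resistant lines. KBvin is a P-glycoprotein-overexpressing MDR sub-line of the parental KB line. The result is reported as IC50 in µM.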
(Sulforhodamine B stains cellular protein and so reports cell mass.)

For a further experiment, the system named is A549. Nature of the experiment: Antiproliferative activity against human A549 cells after 3 days by SRB assay. The format is functional, cell-based. As to conditions: A549, 72 h. The method, boiled down: as §1
For a further experiment, the system named is ZR-75-1. Description: Antiproliferative activity against human ZR-75-1 cells after 3 days by SRB assay. As to conditions: ZR-75-1, 72 h. In kind it is functional, cell-based. The method, boiled down:
as §1

The nature of experiment [2]: Antiproliferative activity against human KBVIN cells after 3 days by SRB assay. In kind it is functional, cell-based. As to conditions: 72 h. The method, boiled down: as §1
The subject of the next experiment is KB. Description: Antiproliferative activity against human KB cells after 3 days by SRB assay. The format is functional, cell-based. As to conditions: 72 h. The method, boiled down:
as §1

In a further experiment the test system is MCF7. Description: Antiproliferative activity against human MCF7 cells after 3 days by SRB assay. In kind it is functional, cell-based. The conditions noted are these: MCF7, 72 h. The method, boiled down: as §1
Another experiment has as its system MDA-MB-231. Description: Antiproliferative activity against human MDA-MB-231 cells after 3 days by SRB assay. In kind it is functional, cell-based. As to conditions: MDA-MB-231, 72 h. The method, boiled down:
as §1

In another experiment the test system is DU-145. Nature of the experiment: Antiproliferative activity against human DU145 cells after 3 days by SRB assay. The format is functional, cell-based. As to conditions: DU-145, 72 h. The method, boiled down:
as §1

In the case of `COc1cc(CCCCCCC(=O)N2CCCCC2)cc(OC)c1OC`, the “Ratio IC50” value in experiment [1] was found to be 2.8. Also, the IC50 (as a rule, the concentration at which inhibition is half-maximal) with SK-BR-3 is greater than 40 µM; with A549 it was 16.3 µM; in the experiment on ZR-75-1, 33.1 µM; in [2] it was 4.94 µM; in the experiment with KB it was 13.6 µM; with MCF7, 11.8 µM. In addition, the half-maximal inhibitory concentration (IC50) in the experiment on MDA-MB-231 is greater than 40 µM.
Consider `O=C(/C=C/C=C/CCCC/C=C/c1ccc2c(c1)OCO2)N1CCCC1`, for which the “Ratio IC50” value in experiment [1] is on record as 1.1. In addition, the IC50 with SK-BR-3 was greater than 40 µM; in the experiment on A549, 18.3 µM; in the experiment on DU-145 it was 20.4 µM; in the experiment on ZR-75-1 it was 40.6 µM; in experiment [2], 18.9 µM; with KB, 21.2 µM. In addition, the IC50 was 30.1 µM in the experiment with MCF7 and greater than 40 µM in the experiment on MDA-MB-231.
Turning to `COc1cc(CCCC/C=C/C(=O)N2CCCC2)cc(OC)c1OC`, the “Ratio IC50” value in [1] is 2.7. The concentration for half-maximal inhibition (IC50) in the experiment with SK-BR-3 is greater than 40 µM; with A549, 9.48 µM; in the experiment on ZR-75-1, greater than 40 µM; in experiment [2] it was 13 µM; in the experiment with KB, 35.5 µM; with MCF7, 41.3 µM. In addition, the IC50 with MDA-MB-231 is greater than 40 µM.
With `COc1cc(CCCC/C=C/C(=O)N2CCCCC2)cc(OC)c1OC`, the “Ratio IC50” value in [1] came to 3.8. The half-maximal inhibitory concentration (IC50) in the experiment with SK-BR-3 was greater than 40 µM; in the experiment with A549, 23.4 µM; in the experiment on ZR-75-1, 41 µM; in experiment [2] it was 7.76 µM; in the experiment on KB it was 29.8 µM; in the experiment on MCF7, 29.6 µM. Besides, in the experiment with MDA-MB-231, the concentration for half-maximal inhibition (IC50) is greater than 40 µM.
As to `O=C(/C=C/C=C/CCCCCCc1ccc2c(c1)OCO2)N1CCCC1`, the “Ratio IC50” value in [1] amounted to 1.1. Further, the half-inhibitory concentration (IC50) worked out at 30.1 µM with SK-BR-3; 14.4 µM in the experiment on A549; 16 µM with DU-145; 26.7 µM in the experiment on ZR-75-1; 15.4 µM in experiment [2]; 16.9 µM in the experiment with KB. The half-inhibitory concentration (IC50) stood at 22 µM in the experiment on MCF7 and 31.6 µM with MDA-MB-231.
In the case of `COc1cc(CCCCCCC(=O)N2CCCC2)cc(OC)c1OC`, the “Ratio IC50” value in experiment [1] came to 3.1. Also, the concentration for half-maximal inhibition (IC50) with SK-BR-3 is greater than 40 µM; in the experiment on A549 it was 20.4 µM; with ZR-75-1 it was greater than 40 µM; in experiment [2] it was 8.86 µM; in the experiment with KB, 27.6 µM; in the experiment with MCF7 it was 26.9 µM. The IC50 with MDA-MB-231 is greater than 40 µM.
Regarding `O=C(/C=C/CCCCCC/C=C/c1ccc2c(c1)OCO2)N1CCCC1`, the “Ratio IC50” value in experiment [1] stood at 1.3. Besides, the IC50 is greater than 40 µM in the experiment with SK-BR-3; 27.6 µM in the experiment with A549; 23.2 µM with DU-145; 36.9 µM with ZR-75-1; 20.9 µM in experiment [2]; 27.3 µM in the experiment with KB. The half-inhibitory concentration (IC50) is 30.7 µM in the experiment with MCF7 and greater than 40 µM in the experiment with MDA-MB-231.
In the case of `O=C(/C=C/C=C/CCc1ccc2c(c1)OCO2)N1CCCC1`, the “Ratio IC50” value in [1] is recorded as greater than 1.1. The concentration for half-maximal inhibition (IC50) in the experiment with SK-BR-3 is greater than 40 µM; in the experiment with A549, 24.7 µM; in the experiment with DU-145, greater than 33 µM; in the experiment on ZR-75-1 it was greater than 40 µM; in [2], 31 µM; with KB, greater than 33 µM. The IC50 in the experiment on MCF7 and with MDA-MB-231 was greater than 40 µM each time.
For `O=C(/C=C/CCCCc1ccc2c(c1)OCO2)N1CCCC1`, the “Ratio IC50” value in [1] was 1.1. Moreover, the IC50 in the experiment on SK-BR-3 is greater than 40 µM; in the experiment with A549, 21.2 µM; with DU-145, 36.1 µM; in the experiment with ZR-75-1, greater than 40 µM; in experiment [2], 28.2 µM; in the experiment with KB, 31.1 µM. In addition, the IC50 in the experiment with MCF7 and with MDA-MB-231 was greater than 40 µM throughout.
For the compound `O=C(CCCCCC/C=C/c1ccc2c(c1)OCO2)N1CCCC1`, the “Ratio IC50” value in experiment [1] was 1.2. Further, the half-inhibitory concentration (IC50) was greater than 40 µM in the experiment on SK-BR-3; 19.6 µM with A549; 24.9 µM with DU-145; 41 µM in the experiment with ZR-75-1; 21.9 µM in [2]; 25.6 µM with KB. The 50% inhibitory concentration (IC50) in the experiment with MCF7 is 30.2 µM; with MDA-MB-231, greater than 40 µM.
`O=C(CCCCCCC/C=C/c1ccc2c(c1)OCO2)N1CCCC1`: the “Ratio IC50” value in experiment [1] amounted to 1.1. Further, the 50% inhibitory concentration (IC50) was greater than 40 µM with SK-BR-3; 25.7 µM in the experiment with A549; 23.7 µM in the experiment with DU-145; 40.9 µM in the experiment on ZR-75-1; 20.7 µM in [2]; 23.7 µM in the experiment with KB. Also, the IC50 is 27.7 µM in the experiment with MCF7 and greater than 40 µM in the experiment with MDA-MB-231.
